# Experimental data from different studies.
# Protocols differ between the studies behind these lines.
# Read-out: cell growth or viability
SMILES,cell line,assay,setting,IC50 [nM]
COc1cc(Nc2nc(CNCc3ccccc3)cc3c(-c4ccccc4)n[nH]c23)cc(OC)c1OC,WI-38,MTS,48 h,8100
CCN(CC)CCCCNc1ncc2cc(-c3cc(OC)cc(OC)c3)c(NC(=O)NC(C)(C)C)nc2n1,RT-4,MTT,5 days,5
C[C@H]1CNC(=O)c2cnn3ccc(nc23)N[C@H](C)c2cc(F)ccc2O1,HCC827,MTT,72 h,430
Cc1cc(C)cc(COc2cc3c(cc2OCc2cc(C)cc(C)c2)[C@H]2C[C@](O)(Cc4cn(CC5CCCCC5)nn4)C[C@H](C)N2CC3)c1,ASPC1,MTT,,572
COc1ccc(CCc2cc(C(=O)c3cc(OC)c(OC)c(OC)c3)c(N)s2)cc1,Molt4/C8,,,> 10000
C=C(C)C(=O)Nc1ccc(-c2c(-c3ccc(Oc4nccc(C)n4)c(F)c3)c3c(N)ncnc3n2C)cc1,AN3-CA,ATP luminescence,96 h,13.7
Nc1ccn([C@@H]2O[C@H](CO)[C@@H](O)C2(F)F)c(=O)n1,ASPC1,MTT,,65
Cc1cc(C)cc(COc2cc3c(cc2OCc2cc(C)cc(C)c2)[C@H]2C[C@](O)(Cc4cn(Cc5ccc(O)cc5)nn4)C[C@H](C)N2CC3)c1,ASPC1,MTT,,450
C=CC(=O)Nc1cc(Nc2nccc(-c3cn(C4CC4)c4ccccc34)n2)c(OC)cc1N(C)CCN(C)C,HCC827,ATP luminescence,72 h,3.3
CCN1C(=O)N(c2c(F)c(OC)cc(OC)c2F)Cc2cnc3[nH]c(CN4CCOCC4)cc3c21,RT-4,ATP luminescence,96 h,5.03
C/C=C/C(=O)Nc1ccc(Cn2cc(C[C@@]3(O)C[C@@H]4c5cc(OCc6cc(C)cc(C)c6)c(OCc6cc(C)cc(C)c6)cc5CCN4[C@@H](C)C3)nn2)cc1,ASPC1,MTT,,553
COc1cc(C(=O)Nc2cc(OCCN3CCCC3)c3ccccc3n2)nc(C(=O)Nc2cc(OCCN3CCCC3)c3ccccc3n2)c1,WI-38,ATP luminescence,72 h,3900
Cc1cccc(-n2ncc(Br)c(Br)c2=O)c1,NHBE,resazurin,96 h,1610
COC(C)(C)CCC[C@](C)(O)[C@H]1CC[C@]2(C)[C@@H]1[C@H](O)C[C@@H]1[C@@]3(C)CC[C@H](O)C(C)(C)[C@@H]3CC[C@]12C,NCI-H358,MTT,72 h,19100
Cc1cc(C)cc(COc2cc3c(cc2OCc2cc(C)cc(C)c2)[C@H]2C[C@](O)(Cc4cn(Cc5ccc(C#N)cc5)nn4)C[C@H](C)N2CC3)c1,ASPC1,MTT,,632
NCCOc1cc(NC(=O)c2cc(OCc3ccc(F)cc3)cc(C(=O)Nc3cc(OCCN)c4ccccc4n3)n2)nc2ccccc12,WI-38,ATP luminescence,72 h,4900
NCc1cc2c(-c3ccccc3)n[nH]c2c(Nc2ccccc2)n1,WI-38,MTS,48 h,> 10000
CCn1c(=O)c(-c2ccc(-c3cncs3)cc2Cl)cc2cnc(Nc3ccc(N4CCN(C)CC4)cc3)nc21,HPAF-II,MTT,24 h,7900
CC(C)C[C@H](NC(=O)[C@H](Cc1ccccc1)NC(=O)c1cnccn1)B(O)O,EFM-192A,ATP luminescence,,6.9
COc1cc(-c2oc3cc(O)cc(O)c3c(=O)c2O)ccc1O,RT-4,ATP luminescence,72 h,34300
Cc1cc(C)cc(COc2cc3c(cc2OCc2cc(C)cc(C)c2)C2CC(O)(Cc4cn(CCCCCCOc5cccc6c5C(=O)N(C5CCC(=O)NC5=O)C6=O)nn4)CC(C)N2CC3)c1 (stereo not drawn),ASPC1,MTT,,880
CC(=O)C1=C(C)Nc2sc(C(=O)c3ccc(Cl)c(Cl)c3)c(N)c2C1c1cccnc1 (stereo not drawn),HMC3,imaging,,41900
COc1cc(C(=O)c2c(N)sc(CCc3ccccc3)c2C)cc(OC)c1OC,Molt4/C8,,,> 10000
Cc1ccc2[nH]c(=O)c3cc(C(=O)NCCCN(C)Cc4ccccc4)sc3c2c1,HPAF-II,MTT,24 h,22400
COc1cc(C(=O)Nc2cc(OC)c3ccccc3n2)nc(C(=O)Nc2cc(OC)c3ccccc3n2)c1,WI-38,ATP luminescence,72 h,> 40000
COc1cc(Nc2nc(CN)cc3c(-c4ccccc4)n[nH]c23)cc(OC)c1OC,WI-38,MTS,48 h,> 10000
NCCOc1cc(C(=O)Nc2cc(OCCN3CCCC3)c3ccccc3n2)nc(C(=O)Nc2cc(OCCN3CCCC3)c3ccccc3n2)c1,WI-38,ATP luminescence,72 h,500
Cc1cc(C)cc(COc2cc3c(cc2OCc2cc(C)cc(C)c2)[C@H]2C[C@](O)(Cc4cn(CCCCCCNC(=O)[C@@H](CC(C)C)NC(=O)[C@@H](O)[C@H](N)Cc5ccccc5)nn4)C[C@H](C)N2CC3)c1,ASPC1,MTT,,1480
CCCCCCCCCc1ccc(C(=O)Nc2cc(C)ccc2C(=O)OC)cc1,RPE,,,> 120000
COc1ccc(C[C]2([Ti+2][C]3(Cc4ccc(OC)cc4)C=CC=C3)C=CC=C2)cc1.[Cl-].[Cl-],CAKI-1,XTT,24 h,> 200000
COc1cc(Nc2nccc(-c3cnn4nc(OC)ccc34)n2)cc(C(F)(F)F)c1,HCC827,ATP luminescence,,970
NCCCOc1cc(NC(=O)c2cc(OCCN)cc(C(=O)Nc3cc(OCCCN)c4ccccc4n3)n2)nc2ccccc12,WI-38,ATP luminescence,72 h,10600
CCN1CCN(c2ccc(Nc3cc(N(C)C(=O)Nc4c(Cl)c(OC)cc(OC)c4Cl)ncn3)cc2)CC1,RT-4,ATP luminescence,96 h,9.36
NCCOc1cc(NC(=O)c2cc(OCc3c[nH]nn3)cc(C(=O)Nc3cc(OCCN)c4ccccc4n3)n2)nc2ccccc12,WI-38,ATP luminescence,72 h,39700
Cc1nc(Nc2ncc(C(=O)Nc3c(C)cccc3Cl)s2)cc(N2CCN(CCO)CC2)n1,ASPC1,MTT,,380
O=C(Nc1cc(OCCN2CCCC2)c2ccccc2n1)c1cc(OCCN2CCCC2)cc(C(=O)Nc2cc(OCCN3CCCC3)c3ccccc3n2)n1,WI-38,ATP luminescence,72 h,2100
Cc1cc(C)cc(COc2cc3c(cc2OCc2cc(C)cc(C)c2)[C@H]2C[C@](O)(Cc4cn(Cc5ccc(NC(=O)/C=C/CN(C)C)cc5)nn4)C[C@H](C)N2CC3)c1,ASPC1,MTT,,434
C#CCOc1cc(C(=O)Nc2cc(OCCCN)c3ccccc3n2)nc(C(=O)Nc2cc(OCCCN)c3ccccc3n2)c1,WI-38,ATP luminescence,72 h,3500
Clc1ccc(COc2cncc(-c3cnn(C4CCNCC4)c3)c2)c(Cl)c1,HMC3,imaging,,5180
Cc1c[nH]c(/C=C2\C(=O)Nc3ccccc32)c1CCC(=O)O,RT-4,MTT,5 days,2000
Cc1cc(C)cc(COc2cc3c(cc2OCc2cc(C)cc(C)c2)[C@@H]2C[C@@](O)(Cc4cn(Cc5ccc(S(C)(=O)=O)cc5)nn4)C[C@@H](C)N2CC3)c1,ASPC1,MTT,,513
O=c1c(O)c(-c2cc(O)c(O)c(O)c2)oc2cc(O)cc(O)c12,RT-4,ATP luminescence,72 h,72700
